Measurements as given in ChEMBL document CHEMBL1127785, “[[omega-(Heterocyclylamino)alkoxy]benzyl]-2,4-thiazolidinediones as potent antihyperglycemic agents” (1994).
Active and inactive are the calls of the source. The rule behind the calls is not given here.

How the values were obtained:
Mus musculus [1] = experiment: Percent reduction in area under glucose tolerance curve (AUC) was determined at 300 umol/kg dose of diet in mice; IA = No significant activity; type: functional, organism-based
How it was run: (§1)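 C57 Bl/6 ob/ob mice, 9–10 weeks old at purchase, 6–8 per group, kept at 26 ± 2 °C on a 12 h light/dark cycle. Compound was mixed into powdered diet, given fresh daily for 8 days. Mice were then fasted 5 h and given oral glucose 3 g/kg. Tail blood glucose was measured at 0, 45, 90 and 135 min by hexokinase/G6PDH. Read-out is % AUC reduction vs controls (trapezoid rule), Student's t-test.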

Mus musculus [2] = experiment: Percent reduction in area under glucose tolerance curve at 100 uM/kg dose in diet of mice.; type: functional; how it was run: as §1
Mus musculus [3] = experiment: Percent reduction in area under glucose tolerance curve (AUC) was determined at 10 umol/kg dose of diet in mice; type: functional; how it was run: as §1
Mus musculus [4] = experiment: Percent reduction in area under glucose tolerance curve (AUC) was determined at 3 umol/kg dose of diet in mice; type: functional; how it was run: as §1
Mus musculus [5] = experiment: Percent reduction in area under glucose tolerance curve (AUC) was determined at 30 umol/kg dose of diet in mice; type: functional; how it was run: as §1
Mus musculus [6] = experiment: Percent reduction in area under glucose tolerance curve (AUC) was determined at 30 umol/kg dose of diet in mice; IA = No significant activity; type: functional, organism-based; how it was run: as §1
Mus musculus [7] = experiment: Percent reduction in area under glucose tolerance curve at 300 uM/kg dose in diet of mice.; type: functional; how it was run: as §1
Mus musculus [8] = experiment: Percent reduction in area under glucose tolerance curve (AUC) was determined at 3 umol/kg dose of diet in mice; IA = No significant activity; type: functional, organism-based; how it was run: as §1
Mus musculus [9] = experiment: Percent reduction in area under glucose tolerance curve (AUC) was determined at 100 umol/kg dose of diet in mice; IA = No significant activity; type: functional, organism-based; how it was run: as §1
Mus musculus [10] = experiment: Percent reduction in area under glucose tolerance curve (AUC) was determined at 1000 umol/kg dose of diet in mice; IA = No significant activity; type: functional, organism-based; how it was run: as §1
Mus musculus [11] = experiment: Percent reduction in area under glucose tolerance curve (AUC) was determined at 10 umol/kg dose of diet in mice; IA = No significant activity; type: functional, organism-based; how it was run: as §1
Mus musculus [12] = experiment: Percent reduction in area under glucose tolerance curve (AUC) was determined at 1000 umol/kg dose of diet in mice; type: functional; how it was run: as §1
Mus musculus [13] = species on record: Mus musculus; experiment: No significant effect dose level on blood hemoglobin.; type: functional
How it was run: (§2)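 Blood hemoglobin content was measured in C57 Bl/6 ob/ob mice after 8 days of compound given by dietary admixture. The value is the highest dose (µmol/kg of diet) with no significant reduction in blood hemoglobin.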

Mus musculus [14] = species on record: Mus musculus; experiment: Antihyperglycemic potency dose producing approximately 25% reduction in area under glucose tolerance curve; type: functional; how it was run: as §1
[15] = Selectivity ratio for Antihyperglycemic potency dose and No significant effect dose; type: functional
Mus musculus [16] = experiment: Percent reduction in area under glucose tolerance curve (AUC) was determined at 3000 umol/kg dose of diet in mice; type: functional; how it was run: as §1
Mus musculus [17] = species on record: Mus musculus; experiment: No significant effect dose level on blood hemoglobin; type: functional; how it was run: as §2

Compound: O=C(NCCOc1ccc(CC2SC(=O)NC2=O)cc1)Nc1ccc(Cl)c(Cl)c1 (centres undefined)
- Reduction (Mus musculus [1]): Not significant

Compound: CN(CCSc1ccc(CC2SC(=O)NC2=O)cc1)c1nc2ccccc2o1 (centres undefined)
- Reduction (Mus musculus [2]): 20%

Compound: Cc1csc(N(C)CCOc2ccc(CC3SC(=O)NC3=O)cc2)n1 (centres undefined)
- Reduction (Mus musculus [3]): 28%
- Reduction (Mus musculus [4]): 14%
- Reduction (Mus musculus [5]): 53%

Compound: CN(CCOc1ccc(CC2SC(=O)NC2=O)cc1)c1ccc(Cl)cn1 (centres undefined)
- Reduction (Mus musculus [6]): Not significant
- Reduction (Mus musculus [7]): 44%

Compound: CN(CCOc1ccc(CC2SC(=O)NC2=O)cc1)c1ccc(N)cn1 (centres undefined)
- Reduction (Mus musculus [6]): Not significant

Compound: CN(CCOc1ccc(CC2SC(=O)NC2=O)cc1)c1nc(-c2ccccc2)cs1 (centres undefined)
- Reduction (Mus musculus [6]): Not significant
- Reduction (Mus musculus [2]): 34%

Compound: CN(CCOc1ccc(/C=C2\SC(=O)NC2=O)cc1)c1ccccn1
- Reduction (Mus musculus [6]): inactive
- Reduction (Mus musculus [7]): 47%

Compound: Cc1ccnc(N(C)CCOc2ccc(CC3SC(=O)NC3=O)cc2)c1 (centres undefined)
- Reduction (Mus musculus [7]): 41%
- Reduction (Mus musculus [8]): Not significant
- Reduction (Mus musculus [5]): 34%

Compound: CN(CC(O)COc1ccc(CC2SC(=O)NC2=O)cc1)c1nc2ccccc2o1 (centres undefined)
- Reduction (Mus musculus [9]): Not significant

Compound: CN(CCOc1ccc(CC2SC(=O)NC2=O)cc1)c1ccc([N+](=O)[O-])cn1 (centres undefined)
- Reduction (Mus musculus [6]): Not significant

Compound: CN(CCOc1ccc(CC2SC(=O)NC2=O)cc1)C(=O)NCc1ccccc1 (centres undefined)
- Reduction (Mus musculus [6]): Not significant
- Reduction (Mus musculus [7]): 41%

Compound: COc1ccc(NC(=O)NCCOc2ccc(CC3SC(=O)NC3=O)cc2)cc1 (centres undefined)
- Reduction (Mus musculus [1]): Not significant

Compound: CN(CCOc1ccc(CC2SC(=O)NC2=O)cc1)c1ncccc1Cl (centres undefined)
- Reduction (Mus musculus [7]): 40%
- Reduction (Mus musculus [5]): 15%

Compound: Cc1cccc(N(C)CCOc2ccc(CC3SC(=O)NC3=O)cc2)n1 (centres undefined)
- Reduction (Mus musculus [6]): Not significant
- Reduction (Mus musculus [7]): 33%

Compound: CN(CCOc1ccc(C2SC(=O)NC2=O)cc1)c1nc2ccccc2o1 (centres undefined)
- Reduction (Mus musculus [10]): inactive

Compound: O=C(NCCOc1ccc(CC2SC(=O)NC2=O)cc1)Nc1ccc(Cl)cc1 (centres undefined)
- Reduction (Mus musculus [1]): Not significant

Compound: CN(CCOc1ccc(/C=C2\SC(=O)NC2=O)cc1)c1nc2ccccc2o1
- Reduction (Mus musculus [7]): 30%

Compound: CN(CCOc1ccc(CC2SC(=O)NC2=O)cc1)c1nccc(-c2ccccc2)n1 (centres undefined)
- Reduction (Mus musculus [11]): Not significant

Compound: CN(CCOc1ccc(CC2SC(=O)NC2=O)cc1)c1cnccn1 (centres undefined)
- Reduction (Mus musculus [2]): 46%
- Reduction (Mus musculus [11]): Not significant

Compound: CC(COc1ccc(CC2SC(=O)NC2=O)cc1)N(C)c1nc2ccccc2o1 (centres undefined)
- Reduction (Mus musculus [9]): Not significant
- Reduction (Mus musculus [7]): 38%

Compound: O=C(NCCOc1ccc(CC2SC(=O)NC2=O)cc1)Nc1ccccc1 (centres undefined)
- Reduction (Mus musculus [12]): 58%
- Reduction (Mus musculus [2]): 21%

Compound: CN(CCCOc1ccc(CC2SC(=O)NC2=O)cc1)c1nc2ccccc2o1 (centres undefined)
- Reduction (Mus musculus [9]): inactive
- Reduction (Mus musculus [7]): 32%

Compound: O=C(NCCOc1ccc(CC2SC(=O)NC2=O)cc1)Nc1ccc(F)cc1 (centres undefined)
- Reduction (Mus musculus [10]): Not significant

Compound: Cc1nc(N(C)CCOc2ccc(CC3SC(=O)NC3=O)cc2)sc1C (centres undefined)
- Reduction (Mus musculus [11]): Not significant
- Reduction (Mus musculus [5]): 47%

Compound: Cc1nc(N(C)CCOc2ccc(CC3SC(=O)NC3=O)cc2)sc1-c1ccccc1 (centres undefined)
- Dose (Mus musculus [13]): <300 µM/kg
- Reduction (Mus musculus [3]): 27%
- Dose (Mus musculus [14]): 3 µM/kg
- Selectivity ratio [15]: < 100
- Reduction (Mus musculus [4]): 33%
- Reduction (Mus musculus [2]): 39%

Compound: CCc1ccc(CCOc2ccc(CC3SC(=O)NC3=O)cc2)nc1 (centres undefined) [PIOGLITAZONE]
- Reduction (Mus musculus [16]): 63%
- Reduction (Mus musculus [12]): 62%
- Reduction (Mus musculus [9]): inactive
- Reduction (Mus musculus [7]): 35%

Compound: CC(C)N(CCOc1ccc(CC2SC(=O)NC2=O)cc1)c1nc2ccccc2o1 (centres undefined)
- Reduction (Mus musculus [2]): 20%

Compound: O=C1NC(=O)C(Cc2ccc(OCCN(Cc3ccccc3)c3nc4ccccc4s3)cc2)S1 (centres undefined)
- Reduction (Mus musculus [9]): Not significant
- Reduction (Mus musculus [7]): 56%

Compound: O=C1NC(=O)C(Cc2ccc(OCCNc3ncccn3)cc2)S1 (centres undefined)
- Reduction (Mus musculus [5]): 15%

Compound: CN(CC(Oc1ccc(CC2SC(=O)NC2=O)cc1)c1ccccc1)c1nc2ccccc2o1 (centres undefined)
- Reduction (Mus musculus [6]): Not significant

Compound: CN(CCOc1ccc(CC2SC(=O)NC2=O)cc1)c1nc2ccccc2o1 (centres undefined) [BRL-48482]
- Dose (Mus musculus [13]): 30 µM/kg
- Dose (Mus musculus [14]): 3 µM/kg
- Selectivity ratio [15]: 10
- Reduction (Mus musculus [7]): 42%
- Reduction (Mus musculus [2]): 57%
- Reduction (Mus musculus [5]): 52%

Compound: CN(CCCCOc1ccc(CC2SC(=O)NC2=O)cc1)c1nc2ccccc2o1 (centres undefined)
- Reduction (Mus musculus [6]): Not significant
- Reduction (Mus musculus [7]): 25%

Compound: CN(CCOc1ccc(CC2SC(=O)NC2=O)cc1)c1ncc(-c2ccccc2)o1 (centres undefined)
- Reduction (Mus musculus [3]): 20%
- Reduction (Mus musculus [5]): 22%

Compound: CN(CCOc1ccc(CC2SC(=O)NC2=O)cc1)c1nc2ccccc2s1 (centres undefined)
- Reduction (Mus musculus [3]): 36%
- Reduction (Mus musculus [7]): 66%
- Reduction (Mus musculus [8]): Not significant
- Reduction (Mus musculus [2]): 51%

Compound: Cc1nc(N(C)CCOc2ccc(CC3SC(=O)NC3=O)cc2)oc1C (centres undefined)
- Reduction (Mus musculus [3]): 16%
- Reduction (Mus musculus [8]): Not significant
- Reduction (Mus musculus [5]): 33%

Compound: CN1C(=O)SC(Cc2ccc(OCCN(C)c3nc4ccccc4o3)cc2)C1=O (centres undefined)
- Reduction (Mus musculus [12]): 42%
- Reduction (Mus musculus [9]): Not significant

Compound: CC(=O)N(CCOc1ccc(CC2SC(=O)NC2=O)cc1)c1ncccn1 (centres undefined)
- Reduction (Mus musculus [5]): 19%

Compound: CN(CCOc1ccc(CC2CC(=O)NC2=O)cc1)c1nc2ccccc2o1 (centres undefined)
- Reduction (Mus musculus [1]): Not significant

Compound: CN(CCOc1ccc(CC2SC(=O)NC2=O)cc1)c1ccncc1 (centres undefined)
- Reduction (Mus musculus [11]): Not significant

Compound: CC(CN(C)c1nc2ccccc2o1)Oc1ccc(CC2SC(=O)NC2=O)cc1 (centres undefined)
- Reduction (Mus musculus [1]): Not significant

Compound: CN(CCOc1ccc(CC2[Se]C(=O)NC2=O)cc1)c1nc2ccccc2o1 (centres undefined)
- Reduction (Mus musculus [2]): 45%
- Reduction (Mus musculus [11]): Not significant

Compound: CN(CCOc1ccc(CC2SC(=O)NC2=O)cc1)C(=O)Nc1ccccc1 (centres undefined)
- Reduction (Mus musculus [7]): 27%

Compound: O=C1NC(=O)C(Cc2ccc(OCCNc3nc4ccccc4o3)cc2)S1 (centres undefined)
- Reduction (Mus musculus [6]): Not significant
- Reduction (Mus musculus [2]): 44%

Compound: CN(CCOc1ccc(CC2OC(=O)NC2=O)cc1)c1nc2ccccc2o1 (centres undefined)
- Reduction (Mus musculus [6]): Not significant
- Reduction (Mus musculus [12]): 52%
- Reduction (Mus musculus [7]): 41%
- Reduction (Mus musculus [2]): 23%

Compound: CN(CCOc1ccc(CCC2SC(=O)NC2=O)cc1)c1nc2ccccc2o1 (centres undefined)
- Reduction (Mus musculus [9]): Not significant

Compound: CC1(COc2ccc(CC3SC(=O)NC3=O)cc2)CCCCC1 (centres undefined) [CIGLITAZONE]
- Reduction (Mus musculus [1]): inactive
- Reduction (Mus musculus [16]): 41%

Compound: COc1cccc(N(C)CCOc2ccc(CC3SC(=O)NC3=O)cc2)n1 (centres undefined)
- Reduction (Mus musculus [6]): Not significant
- Reduction (Mus musculus [7]): 35%

Compound: CN(CCOc1ccc(CC2SC(=O)NC2=O)cc1)c1ncccn1 (centres undefined)
- Reduction (Mus musculus [3]): 18%
- Dose (Mus musculus [14]): 10 µM/kg
- Selectivity ratio [15]: 10
- Dose (Mus musculus [17]): 100 µM/kg
- Reduction (Mus musculus [4]): 18%
- Reduction (Mus musculus [2]): 43%

Compound: Cc1sc(N(C)CCOc2ccc(CC3SC(=O)NC3=O)cc2)nc1-c1ccccc1 (centres undefined)
- Reduction (Mus musculus [2]): 37%
- Reduction (Mus musculus [11]): Not significant
- Reduction (Mus musculus [5]): 20%

Compound: O=C1NC(=O)C(Cc2ccc(OCCNC(=S)Nc3ccccc3)cc2)S1 (centres undefined)
- Reduction (Mus musculus [6]): Not significant
- Reduction (Mus musculus [12]): 43%
- Reduction (Mus musculus [2]): 10%

Compound: CN(CCOc1ccc(CC2SC(=O)NC2=O)cc1)/C(=N/c1ccccc1)NC#N (centres undefined)
- Reduction (Mus musculus [1]): Not significant

Compound: Cc1ccc(N(C)CCOc2ccc(CC3SC(=O)NC3=O)cc2)nc1 (centres undefined)
- Reduction (Mus musculus [7]): 35%
- Reduction (Mus musculus [2]): 19%
- Reduction (Mus musculus [5]): 18%

Compound: CN(CCOc1ccc(CC2SC(=O)NC2=O)cc1)c1nccs1 (centres undefined)
- Reduction (Mus musculus [2]): 58%
- Reduction (Mus musculus [11]): Not significant
